Reference: ChEMBL document CHEMBL5653631, “A Potent and Selective ULK1 Inhibitor Suppresses Autophagy and Sensitizes Cancer Cells to Nutrient Stress” (iScience, 2018)
Blank lines part the entries; values can stand above or below the molecule they belong to.

Assays:
[1] = target: T1, Dual specificity mitogen-activated protein kinase kinase 6 (Homo sapiens) (UniProt P52564); assay: Inhibition of human recombinant MAP2K6 at 500 nM in presence of ATP by radiometric assay relative to control
T1 sequence (whole entry): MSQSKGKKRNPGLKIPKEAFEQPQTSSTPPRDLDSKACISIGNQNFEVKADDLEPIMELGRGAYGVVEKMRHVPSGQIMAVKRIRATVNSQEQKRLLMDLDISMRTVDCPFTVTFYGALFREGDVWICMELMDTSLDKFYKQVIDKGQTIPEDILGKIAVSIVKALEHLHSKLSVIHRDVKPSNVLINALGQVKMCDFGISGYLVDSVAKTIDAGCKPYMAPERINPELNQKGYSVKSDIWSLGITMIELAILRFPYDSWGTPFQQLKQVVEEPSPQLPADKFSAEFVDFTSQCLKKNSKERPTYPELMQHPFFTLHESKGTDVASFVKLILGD

[2] = target: Tyrosine-protein kinase Lck (Homo sapiens) (UniProt P06239); assay: Inhibition of human recombinant LCK at 500 nM in presence of ATP by radiometric assay relative to control
Sequence of Tyrosine-protein kinase Lck (Homo sapiens) (P06239 2-509 limits assumed): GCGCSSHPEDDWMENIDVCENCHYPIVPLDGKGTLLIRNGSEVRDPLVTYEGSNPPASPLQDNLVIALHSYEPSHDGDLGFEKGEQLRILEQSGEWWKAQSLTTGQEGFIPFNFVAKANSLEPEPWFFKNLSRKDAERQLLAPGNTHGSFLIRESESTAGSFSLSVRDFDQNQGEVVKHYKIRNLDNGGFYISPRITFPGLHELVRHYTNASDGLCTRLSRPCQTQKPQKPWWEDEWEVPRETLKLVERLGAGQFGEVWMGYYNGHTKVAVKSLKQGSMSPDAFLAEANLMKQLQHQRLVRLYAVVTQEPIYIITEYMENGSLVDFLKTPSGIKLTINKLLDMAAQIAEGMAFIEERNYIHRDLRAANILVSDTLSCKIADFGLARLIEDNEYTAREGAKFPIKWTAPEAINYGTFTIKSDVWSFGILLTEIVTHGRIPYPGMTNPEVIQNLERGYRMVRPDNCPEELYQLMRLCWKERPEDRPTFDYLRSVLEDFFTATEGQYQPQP

[3] = target: Serine/threonine-protein kinase PAK 2 (Homo sapiens) (UniProt Q13177); assay: Inhibition of human recombinant PAK2 at 500 nM in presence of ATP by radiometric assay relative to control
Sequence of Serine/threonine-protein kinase PAK 2 (Homo sapiens) (Q13177 whole entry): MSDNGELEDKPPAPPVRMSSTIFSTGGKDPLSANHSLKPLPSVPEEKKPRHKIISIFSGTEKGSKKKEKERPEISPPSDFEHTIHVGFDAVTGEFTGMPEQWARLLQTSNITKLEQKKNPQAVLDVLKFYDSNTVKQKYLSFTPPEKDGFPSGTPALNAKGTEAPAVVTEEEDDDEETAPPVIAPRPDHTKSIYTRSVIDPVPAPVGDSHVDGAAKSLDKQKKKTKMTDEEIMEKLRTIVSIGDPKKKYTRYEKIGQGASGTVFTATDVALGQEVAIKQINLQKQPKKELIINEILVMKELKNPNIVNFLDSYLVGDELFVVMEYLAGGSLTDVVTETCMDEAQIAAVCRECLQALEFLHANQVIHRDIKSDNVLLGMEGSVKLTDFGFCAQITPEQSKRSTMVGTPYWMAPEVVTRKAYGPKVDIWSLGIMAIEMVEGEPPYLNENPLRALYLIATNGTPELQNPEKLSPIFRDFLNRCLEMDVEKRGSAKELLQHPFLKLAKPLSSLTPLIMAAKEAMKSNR

[4] = target: Serine/threonine-protein kinase pim-3 (Homo sapiens) (UniProt Q86V86); assay: Inhibition of human recombinant PIM3 at 40 nM related to control ULK1
[5] = target: T2, Activin receptor type-1 (Homo sapiens) (UniProt Q04771); assay: Inhibition of human recombinant ALK2 at 40 nM in presence of ATP by radiometric assay relative to control
T2 sequence (whole entry): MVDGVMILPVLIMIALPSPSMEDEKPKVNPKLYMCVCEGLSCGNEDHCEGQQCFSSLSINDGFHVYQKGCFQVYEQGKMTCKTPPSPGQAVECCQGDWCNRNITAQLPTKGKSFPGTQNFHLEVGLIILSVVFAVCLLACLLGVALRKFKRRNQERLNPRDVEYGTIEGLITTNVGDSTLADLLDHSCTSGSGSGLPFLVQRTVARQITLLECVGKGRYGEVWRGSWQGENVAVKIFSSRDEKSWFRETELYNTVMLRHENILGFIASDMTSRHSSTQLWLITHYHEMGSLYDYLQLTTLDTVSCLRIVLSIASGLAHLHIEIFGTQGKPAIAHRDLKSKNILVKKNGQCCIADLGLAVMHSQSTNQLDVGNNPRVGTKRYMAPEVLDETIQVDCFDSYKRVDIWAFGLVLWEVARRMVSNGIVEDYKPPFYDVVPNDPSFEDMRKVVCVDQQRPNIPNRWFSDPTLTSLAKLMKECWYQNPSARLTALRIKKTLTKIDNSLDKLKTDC
How it was run: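 Panel of 327 recombinant human kinases, each assayed in vitro by radiometric activity assay in duplicate at a single inhibitor concentration per compound, chosen with reference to its ULK1 inhibition. Activity remaining was expressed as percent of vehicle control, and percent inhibition was calculated as 100 minus percent activity remaining.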

[6] = target: T3, Serine/threonine-protein kinase Nek11 (Homo sapiens) (UniProt Q8NG66); assay: Inhibition of human recombinant NEK11 at 40 nM related to control ULK1
T3 sequence (whole entry): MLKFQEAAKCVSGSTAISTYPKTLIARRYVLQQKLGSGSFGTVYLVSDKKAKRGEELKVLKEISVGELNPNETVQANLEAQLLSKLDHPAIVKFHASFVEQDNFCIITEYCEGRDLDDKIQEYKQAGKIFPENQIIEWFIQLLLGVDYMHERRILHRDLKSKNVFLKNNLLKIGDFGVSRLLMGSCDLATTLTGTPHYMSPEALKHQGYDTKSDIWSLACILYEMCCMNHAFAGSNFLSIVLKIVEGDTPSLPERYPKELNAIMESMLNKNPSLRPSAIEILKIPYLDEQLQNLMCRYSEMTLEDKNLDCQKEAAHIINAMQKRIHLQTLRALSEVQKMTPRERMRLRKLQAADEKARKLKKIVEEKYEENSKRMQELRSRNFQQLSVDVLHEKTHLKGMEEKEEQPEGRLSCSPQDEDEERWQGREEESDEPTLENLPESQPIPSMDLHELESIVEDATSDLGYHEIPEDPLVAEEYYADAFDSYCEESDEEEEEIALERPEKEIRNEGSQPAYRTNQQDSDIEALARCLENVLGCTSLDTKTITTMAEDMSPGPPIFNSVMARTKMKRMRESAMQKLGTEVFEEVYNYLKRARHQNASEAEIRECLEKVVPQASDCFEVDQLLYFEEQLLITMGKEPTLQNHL

[7] = target: Serine/threonine-protein kinase SIK2 (Homo sapiens) (UniProt Q9H0K1); assay: Inhibition of human recombinant QIK at 15 nM in presence of ATP by radiometric assay relative to control
Sequence of Serine/threonine-protein kinase SIK2 (Homo sapiens) (Q9H0K1 whole entry, looked up): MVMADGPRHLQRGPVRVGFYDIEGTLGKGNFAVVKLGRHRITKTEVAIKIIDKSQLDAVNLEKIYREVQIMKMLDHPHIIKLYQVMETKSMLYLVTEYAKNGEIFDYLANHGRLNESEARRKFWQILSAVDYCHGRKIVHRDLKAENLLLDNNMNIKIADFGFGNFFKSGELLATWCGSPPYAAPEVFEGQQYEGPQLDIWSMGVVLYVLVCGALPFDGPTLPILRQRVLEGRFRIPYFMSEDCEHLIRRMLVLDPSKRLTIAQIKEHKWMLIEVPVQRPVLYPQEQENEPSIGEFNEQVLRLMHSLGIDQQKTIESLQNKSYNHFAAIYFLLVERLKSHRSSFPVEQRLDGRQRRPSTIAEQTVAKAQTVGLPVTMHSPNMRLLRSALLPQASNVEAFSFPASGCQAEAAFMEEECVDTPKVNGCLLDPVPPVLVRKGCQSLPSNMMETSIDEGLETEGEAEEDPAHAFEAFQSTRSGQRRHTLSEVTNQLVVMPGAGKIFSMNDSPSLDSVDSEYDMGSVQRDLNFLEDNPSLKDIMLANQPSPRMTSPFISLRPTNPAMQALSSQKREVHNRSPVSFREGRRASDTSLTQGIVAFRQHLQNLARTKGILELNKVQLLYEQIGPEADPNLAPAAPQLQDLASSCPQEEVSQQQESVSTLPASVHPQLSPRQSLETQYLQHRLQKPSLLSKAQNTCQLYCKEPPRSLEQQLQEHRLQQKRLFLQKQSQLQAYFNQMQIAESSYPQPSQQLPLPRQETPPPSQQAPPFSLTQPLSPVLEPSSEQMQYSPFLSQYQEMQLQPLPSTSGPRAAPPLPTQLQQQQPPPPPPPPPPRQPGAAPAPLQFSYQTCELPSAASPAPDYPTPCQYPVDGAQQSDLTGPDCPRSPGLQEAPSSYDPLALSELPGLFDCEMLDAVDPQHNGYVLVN

[8] = target: Dual specificity protein kinase CLK4 (Homo sapiens) (UniProt Q9HAZ1); assay: Inhibition of human recombinant CLK4 at 15 nM related to control ULK1
Sequence of Dual specificity protein kinase CLK4 (Homo sapiens) (Q9HAZ1 whole entry, looked up): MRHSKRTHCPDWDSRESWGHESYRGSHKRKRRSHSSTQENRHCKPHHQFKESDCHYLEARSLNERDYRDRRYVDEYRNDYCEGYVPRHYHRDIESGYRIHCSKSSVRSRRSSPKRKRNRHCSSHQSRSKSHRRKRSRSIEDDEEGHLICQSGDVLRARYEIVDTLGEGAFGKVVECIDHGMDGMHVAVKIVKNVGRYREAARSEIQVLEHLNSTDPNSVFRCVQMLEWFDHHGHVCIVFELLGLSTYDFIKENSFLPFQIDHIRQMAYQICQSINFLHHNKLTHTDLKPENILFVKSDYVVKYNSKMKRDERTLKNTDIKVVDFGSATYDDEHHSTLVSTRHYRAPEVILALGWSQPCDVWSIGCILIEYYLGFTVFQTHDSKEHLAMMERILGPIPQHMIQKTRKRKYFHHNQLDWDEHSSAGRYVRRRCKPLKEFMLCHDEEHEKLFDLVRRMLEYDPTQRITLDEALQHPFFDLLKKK

[9] = target: NT-3 growth factor receptor (Homo sapiens) (UniProt Q16288); assay: Inhibition of human recombinant TRKC at 15 nM in presence of ATP by radiometric assay relative to control
Sequence of NT-3 growth factor receptor (Homo sapiens) (Q16288 32-839 limits assumed): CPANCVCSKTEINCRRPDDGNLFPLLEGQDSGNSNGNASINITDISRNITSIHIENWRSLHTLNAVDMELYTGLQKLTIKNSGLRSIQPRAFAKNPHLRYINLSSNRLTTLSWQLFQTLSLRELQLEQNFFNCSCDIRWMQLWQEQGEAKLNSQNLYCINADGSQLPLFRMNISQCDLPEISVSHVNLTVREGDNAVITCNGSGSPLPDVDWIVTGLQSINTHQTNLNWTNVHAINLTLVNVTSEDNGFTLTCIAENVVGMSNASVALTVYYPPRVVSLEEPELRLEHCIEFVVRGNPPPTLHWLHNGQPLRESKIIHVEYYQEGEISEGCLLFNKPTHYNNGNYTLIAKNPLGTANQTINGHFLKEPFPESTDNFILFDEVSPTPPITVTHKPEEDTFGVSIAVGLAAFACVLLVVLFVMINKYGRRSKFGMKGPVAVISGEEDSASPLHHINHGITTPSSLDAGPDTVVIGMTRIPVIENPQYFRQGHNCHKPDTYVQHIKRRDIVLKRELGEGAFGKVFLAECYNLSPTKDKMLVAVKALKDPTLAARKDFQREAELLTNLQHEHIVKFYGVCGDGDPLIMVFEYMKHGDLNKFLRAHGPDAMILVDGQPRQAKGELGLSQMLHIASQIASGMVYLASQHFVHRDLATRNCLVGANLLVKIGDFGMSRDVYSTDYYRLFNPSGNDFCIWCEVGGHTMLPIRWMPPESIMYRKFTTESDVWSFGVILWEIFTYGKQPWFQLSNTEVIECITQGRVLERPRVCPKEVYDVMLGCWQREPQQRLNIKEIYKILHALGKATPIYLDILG

[10] = target: T4, cGMP-dependent protein kinase 1 (Homo sapiens) (UniProt Q13976); assay: Inhibition of human recombinant PKG1 at 15 nM in presence of ATP by radiometric assay relative to control
T4 sequence (whole entry): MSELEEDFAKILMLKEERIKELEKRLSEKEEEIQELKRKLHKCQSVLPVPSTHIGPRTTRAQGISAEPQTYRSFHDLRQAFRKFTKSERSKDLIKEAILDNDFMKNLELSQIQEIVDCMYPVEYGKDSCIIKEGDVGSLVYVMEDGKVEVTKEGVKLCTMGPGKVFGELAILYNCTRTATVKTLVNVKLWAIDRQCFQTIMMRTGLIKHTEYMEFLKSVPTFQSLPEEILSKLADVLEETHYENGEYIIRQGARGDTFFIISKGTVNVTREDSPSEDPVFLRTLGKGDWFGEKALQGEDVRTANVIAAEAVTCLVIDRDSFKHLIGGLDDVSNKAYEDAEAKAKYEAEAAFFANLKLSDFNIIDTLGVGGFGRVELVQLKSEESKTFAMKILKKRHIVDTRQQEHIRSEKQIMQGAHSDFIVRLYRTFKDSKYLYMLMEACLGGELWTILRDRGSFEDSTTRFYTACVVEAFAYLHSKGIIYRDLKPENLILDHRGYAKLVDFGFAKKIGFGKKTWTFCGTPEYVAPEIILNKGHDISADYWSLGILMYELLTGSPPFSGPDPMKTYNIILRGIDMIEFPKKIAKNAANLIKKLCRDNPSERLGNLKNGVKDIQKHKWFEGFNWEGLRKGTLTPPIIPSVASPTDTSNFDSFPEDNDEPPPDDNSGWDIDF

inhibition [1]: 5%
inhibition [2]: 13%
inhibition [3]: 14%
SMILES: CNC(=O)c1ccccc1Oc1nc(Nc2cc(OC)c(OC)c(OC)c2)ncc1Br

fold change (FC) [4]: 0
inhibition [5]: 56%
fold change (FC) [6]: 0.11
SMILES: O=C(N[C@@H](C1CC1)C(F)(F)F)c1cc(-c2cnn3cc(-c4ccc(F)cc4)cnc23)cs1

inhibition [7]: 90%
fold change (FC) [8]: 0.94
inhibition [9]: 0%
inhibition [10]: 0%
SMILES: CC(C)[C@H](NC(=O)c1cc(-c2cnn3cc(-c4ccc(OCCN5CCCCC5)cc4)cnc23)cs1)C(F)(F)F
